Test results published in ChEMBL document CHEMBL4480367 (Medchemcomm, 2019).
Activity calls are given as the source filed them. The rule behind the calls is not given here.

Tests used:
[1] = Cytotoxicity against MDCK cells assessed as reduction in cell viability after 24 hrs by MTT assay; assay type: cell-based, Canis lupus familiaris; conditions: dog
Method in brief: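 MDCK cells were seeded at 2 × 10^4 per well and treated next day with graded concentrations in DMEM for 24 h. MTT (5 mg mL−1 solution) was added for 4 h at 37 °C, cells were lysed for 3 h, and A575 was read. CC50 is the concentration inhibiting cell growth by 50% versus control cultures.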

Saccharomyces cerevisiae = experiment: Toxicity against yeast assessed as reduction in cell viability; assay type: organism-based
Method in brief: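 Control yeast strain carrying empty plasmid, induced in 2% galactose SC medium (pH 6.5) lacking leucine, with compounds at graded concentrations for 46–48 h at 30 °C. A600 was read. Toxicity value is the concentration inhibiting proliferation by 50%.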

Influenza A virus [2] = experiment: (§1) Antiviral activity against amantadine-sensitive Influenza A virus (A/chicken/Hubei/327/2004(H5N1)) infected in MDCK cells assessed as reduction in early stage viral replication by measuring viral titer at 1.9 uM measured after 12 hrs by crystal violet staining-based plaque reduction assay during time-of-addition assay; assay type: functional, organism-based
Matrix protein 2 = Matrix protein 2 (UniProt P0DOF8); experiment: Inhibition of wild type Influenza A virus (A/chicken/Hubei/327/2004(H5N1)) M2 expressed in yeast cells after 46 to 48 hrs; assay type: cell-based
Sequence of Matrix protein 2 (P0DOF8 whole entry): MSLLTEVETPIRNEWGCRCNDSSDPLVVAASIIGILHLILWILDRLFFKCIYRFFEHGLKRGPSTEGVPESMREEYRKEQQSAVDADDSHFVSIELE
Method in brief: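 Yeast growth-restoration assay. Yeast carried the M2 coding sequence under the GAL1 promoter, grown in glucose SC medium (pH 6.5) lacking leucine, then washed and resuspended to A600 0.01 in 2% galactose SC medium. Compounds were added at graded concentrations; plates were incubated at 30 °C for 46–48 h and A600 was read. Hits were retested in triplicate for EC50.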

Influenza A virus [3] = experiment: as §1, with “4” for “1.9”; assay type: functional, organism-based
Influenza A virus [4] = experiment: as §1, with “1.7” for “1.9”; assay type: functional, organism-based
Influenza A virus [5] = experiment: Antiviral activity against Influenza A virus H5N1; assay type: functional, organism-based
Influenza A virus [6] = experiment: Antiviral activity against Influenza A virus (H1N1); assay type: functional, organism-based

Structure (SMILES)	CC50 at 24 h [1]	Activity (Saccharomyces cerevisiae)	EC50 (Matrix protein 2)	also measured
Cc1cc(CNS(=O)(=O)c2ccc(Br)cc2)c(C)s1	56.4 µM	133.2 µM		Activity (Influenza A virus [2]): Active
CCOC(=O)C1=C[C@@H](OC(CC)CC)[C@H](NC(C)=O)[C@@H](N)C1.O=P(O)(O)O [OSELTAMIVIR PHOSPHATE]	> 163 µM	> 214.5 µM	Not Active	
Cc1ccc(S(=O)(=O)NCc2cc3ccccc3s2)cc1	> 210 µM	> 211.08 µM	Not Active	
Cc1cc(CNS(=O)(=O)c2ccc(Br)cc2)c(C)o1	29.6 µM	72.6 µM		
O=S(=O)(NCc1cc2ccccc2s1)c1cccc(F)c1		> 180.5 µM	Not Active	
Cc1cc(CNS(=O)(=O)c2ccc(Cl)cc2)c(C)s1	52.9 µM	114.1 µM		
O=[N+]([O-])c1ccc(S(=O)(=O)NCc2csc3ccccc23)cc1	> 191 µM	> 192.3 µM		
O=S(=O)(NCc1csc2ccccc12)c1cccc(F)c1		> 208.5 µM	Not Active	
Cc1cc(CNS(=O)(=O)c2ccc(Cl)cc2)c(C)o1	55.7 µM	123.43 µM		
O=S(=O)(NCc1cc2ccccc2s1)c1ccccc1F		> 180.5 µM	Not Active	
O=[N+]([O-])c1ccc(S(=O)(=O)NCc2cccs2)cc1	133 µM	157.5 µM		
Cc1cc(CNS(=O)(=O)c2ccc(C#N)cc2)c(C)o1	105 µM	168.8 µM		
Cc1cc(CNS(=O)(=O)c2ccc(F)cc2)c(C)o1	138 µM	> 236.5 µM		
Cc1cc(CNS(=O)(=O)c2ccc(F)cc2)c(C)s1		120.2 µM	Not Active	
O=S(=O)(NCc1csc2ccccc12)c1ccc(Cl)cc1	69.6 µM	121.4 µM		
N#Cc1ccc(S(=O)(=O)NCc2cc3ccccc3s2)cc1		> 204 µM	Not Active	
O=[N+]([O-])c1ccc(S(=O)(=O)NCc2ccsc2)cc1	139 µM	> 224.6 µM		
NC(=O)c1nc(F)cnc1O				Activity (Influenza A virus [3]): Active
O=[N+]([O-])c1ccc(S(=O)(=O)NCc2ccc(Cl)s2)cc1	128 µM	> 201.3 µM	Not Active	

Structure (SMILES)	CC50 at 24 h [1]	Activity (Saccharomyces cerevisiae)	EC50 (Matrix protein 2)	also measured
Cc1cc(CNS(=O)(=O)c2ccc([N+](=O)[O-])cc2)c(C)o1	> 152 µM	> 215.9 µM		
O=S(=O)(NCc1cc2ccccc2s1)c1ccc(Br)cc1	> 174 µM	> 176.2 µM	Not Active	
O=S(=O)(NCc1csc2ccccc12)c1ccc(Br)cc1	87.1 µM	134.1 µM		
O=S(=O)(NCc1cc2ccccc2s1)c1ccc(Cl)cc1		> 198.3 µM	Not Active	
Cc1ccc(S(=O)(=O)NCc2csc3ccccc23)cc1	> 210 µM	> 211.08 µM		
Cc1cc(CNS(=O)(=O)c2ccc(C#N)cc2)c(C)s1	> 218 µM	> 218.7 µM		
NC12CC3CC(CC(C3)C1)C2 [AMANTADINE]	> 100 µM	> 443 µM		Activity (Influenza A virus [4]): Active
Cc1cc(C(=O)NCCSCc2ccc([N+](=O)[O-])cc2)c(C)o1				EC50 (Influenza A virus [5]): 1.25 µM
Cc1cc(CNS(=O)(=O)c2ccc([N+](=O)[O-])cc2)c(C)s1	> 204 µM	> 205.3 µM		
N#Cc1ccc(S(=O)(=O)NCc2csc3ccccc23)cc1	122 µM	> 204 µM		
O=[N+]([O-])c1ccc(S(=O)(=O)NCc2cc3ccccc3s2)cc1	> 191 µM	> 192.3 µM	Not Active	
O=S(=O)(NCc1cc2ccccc2s1)c1ccc(C(F)(F)F)cc1	> 180 µM	> 180.4 µM	Not Active	
O=S(=O)(NCc1cc2ccccc2s1)c1ccc(F)cc1		> 208.5 µM	Not Active	
O=S(=O)(NCc1csc2ccccc12)c1ccc(F)cc1	98.6 µM	133.8 µM		
CC1CC2=C(NC(=O)NC2c2ccc(O)c(Br)c2)c2ccccc21 (stereo not drawn)				EC50 (Influenza A virus [6]): 0.032 µM; EC50 (Influenza A virus [5]): 0.032 µM
O=S(=O)(NCc1csc2ccccc12)c1ccc(C(F)(F)F)cc1	94.8 µM	> 180.4 µM	Not Active	
O=[N+]([O-])c1ccc(S(=O)(=O)NCc2ccoc2)cc1	> 236 µM	> 237.4 µM		
O=S(=O)(NCc1csc2ccccc12)c1ccccc1F		59.1 µM	Not Active	
CC(=O)c1ccc(S(=O)(=O)NCc2csc3ccccc23)cc1	> 193 µM	> 194 µM		
